Our source for the MIC and IC50 values is ChEMBL document CHEMBL2331079, “Antibacterial and antiplasmodial constituents of Beilschmiedia cryptocaryoides” (J Nat Prod, 2013).

pIC50: −log10 of the molar value. ≈ marks a conversion by molar mass, not a printed value. Where only a bound is given, the exact number is not on record here.

Usually MIC stands for the smallest concentration in the dilution series that meets the test's criterion for growth inhibition. One may read the pIC50 as the IC50 on a negative log10 scale, so that one unit is a factor of ten. Low values mean a large IC50, high ones a small IC50.

One experiment deals with Escherichia coli. Briefly: Antibacterial activity against Escherichia coli 6r3 by paper disk diffusion method. The experiment is classed as functional. Summed up: (§1)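 Strains taken from the lab's own culture collection. Tested by paper disk diffusion, following the group's earlier published method. Each MIC was determined in triplicate.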
A general note: Agar diffusion results depend on both activity and mobility in agar.

A further experiment deals with Serratia plymuthica. Briefly: Antibacterial activity against Serratia plymuthica C48 by paper disk diffusion method. The format is functional. Summed up:
as §1

For experiment [1], the system named is Acinetobacter calcoaceticus. Briefly: Antibacterial activity against Acinetobacter calcoaceticus DSM 586 by paper disk diffusion method. The format is functional. Summed up: as §1
The subject of a further experiment is Stutzerimonas stutzeri. Briefly: Antibacterial activity against Pseudomonas stutzeri A1501 by paper disk diffusion method. The format is functional. Summed up: as §1
The test system of a further experiment is L6. Put plainly: Cytotoxicity against rat L6 cells after 70 hrs by Alamar Blue assay. Conditions: L6, 70 h. Background: The colour change of resazurin is a common sign of viable cells or microbes.
For the next experiment, the system named is Plasmodium falciparum. Briefly: Antiplasmodial activity against chloroquine-sensitive Plasmodium falciparum NF54 after 48 hrs by [3H]-hypoxanthine incorporation assay. The experiment is classed as functional, organism-based. In a few lines:
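Asexual blood-stage parasites in hypoxanthine-free RPMI 1640 with HEPES, NaHCO3, neomycin and Albumax, in human A+ erythrocytes (2.5% hematocrit, 0.3% parasitemia). Eleven 3-fold dilutions (100 to 0.002 μg/mL) from DMSO stocks. Incubated at 37 °C in 4% CO2/3% O2/93% N2. 3H-hypoxanthine (0.5 μCi) added at 48 h, then 24 h more. Read by scintillation counting. IC50 is the mean of two independent assays.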

As for `CC1(C)S[C@@H]2[C@H](NC(=O)[C@H](N)c3ccccc3)C(=O)N2[C@H]1C(=O)O` [AMPICILLIN], the MIC against Escherichia coli is 5 µg/mL (≈ 14.3 µM); against Serratia plymuthica it was 20 µg/mL (≈ 57.2 µM); in experiment [1], 5 µg/mL (≈ 14.3 µM); against Stutzerimonas stutzeri, 20 µg/mL (≈ 57.2 µM).

With `CCCCCC[C@@H]1[C@H]2C=C[C@H]3C(C(=O)O)=C[C@H](O)[C@@H]4C[C@@H]1[C@@H]2[C@H]43` [CRYPTOBEILIC ACID A], the pIC50 is 4.23 with L6 and 4.75 with Plasmodium falciparum. Further, the MIC with Escherichia coli is 10 µg/mL (≈ 31.6 µM); with Serratia plymuthica, over 50 µg/mL; in experiment [1], over 50 µg/mL; against Stutzerimonas stutzeri it was over 50 µg/mL.

As for `CCCCCC[C@@H]1[C@H]2C=C[C@H]3C(C(=O)O)=C[C@@H](O)[C@@H]4C[C@@H]1[C@@H]2[C@H]43` [CRYPTOBEILIC ACID B], the pIC50 was 4.69 with L6 and 5.27 with Plasmodium falciparum. For the same molecule, the MIC is 20 µg/mL (≈ 63.2 µM) against Escherichia coli, over 50 µg/mL in the experiment with Serratia plymuthica, 20 µg/mL (≈ 63.2 µM) in experiment [1] and 10 µg/mL (≈ 31.6 µM) against Stutzerimonas stutzeri.

For `O=C(O)C1=CC(=O)[C@@H]2C[C@H]3[C@H](Cc4ccc5c(c4)OCO5)[C@H]4C=C[C@@H]1[C@@H]2[C@H]43` [CRYPTOBEILIC ACID C], the pIC50 with L6 was 4.23; in the experiment with Plasmodium falciparum, 4.85. The MIC (in the experiment with Escherichia coli; in the experiment with Serratia plymuthica; in experiment [1]; in the experiment on Stutzerimonas stutzeri) was over 50 µg/mL each time.

Consider `CCCCCC[C@@H]1[C@H]2C=C[C@@H]3[C@@H]4[C@H]2[C@H]1C[C@H]4C=C[C@H]3C(=O)O` [CRYPTOBEILIC ACID D], for which the pIC50 with L6 is 4.21; with Plasmodium falciparum, 4.97. In addition, the MIC is 50 µg/mL (≈ 166 µM) in the experiment on Escherichia coli, over 50 µg/mL with Serratia plymuthica, over 50 µg/mL in experiment [1] and over 50 µg/mL against Stutzerimonas stutzeri.

In the case of `CN1CCN(c2cc3c(cc2F)c(=O)c(C(=O)O)cn3-c2ccc(F)cc2)CC1` [DIFLOXACIN], the MIC with Escherichia coli is 5 µg/mL (≈ 12.5 µM); against Serratia plymuthica it was 20 µg/mL (≈ 50.1 µM); in experiment [1], 5 µg/mL (≈ 12.5 µM); with Stutzerimonas stutzeri, 20 µg/mL (≈ 50.1 µM).

Molecule `COc1cc([C@@H]2c3cc4c(cc3[C@H](O)[C@H]3COC(=O)[C@H]23)OCO4)cc(OC)c1OC` [PODOFILOX] showed a pIC50 in the experiment with L6 of 8.10.

`O=C(O)[C@@H]1C=C[C@@H]2C[C@H]3[C@H](Cc4ccc5c(c4)OCO5)[C@H]4C=C[C@@H]1[C@@H]2[C@H]43` [TSANGIBEILIN B]: the negative logarithm of the IC50 (pIC50) in the experiment on L6 was 4.67; with Plasmodium falciparum it was 5.09. Besides, the MIC against Escherichia coli was 50 µg/mL (≈ 143 µM); against Serratia plymuthica, over 50 µg/mL; in experiment [1], over 50 µg/mL; against Stutzerimonas stutzeri, over 50 µg/mL.
